Experimental data from different studies.
Protocols differ between the studies behind these lines.
Organism: Severe acute respiratory syndrome coronavirus 2

SMILES	effect on	action	method	cell line	concentration	time	inhibition [%]
CC1=C(/C=C/C(C)=C/C=C/C(C)=C/C(=O)O)C(C)(C)CCC1	viral replication	inhibitor		Vero C1008	1 µM		42.1
Cn1c(C(=O)Nc2ccc(Cl)cc2)cc2c(=O)n3ccccc3nc21	viral replication			Vero	10 µM		91.8
COCC(=O)Nc1c(I)c(C(=O)NCC(O)CO)c(I)c(C(=O)N(C)CC(O)CO)c1I (stereo not drawn)	viral replication			Vero C1008	50 µM		2
CCOC(=O)c1ccc(C#Cc2ccc3c(c2)C(C)(C)CCS3)nc1	viral replication	inhibitor		Vero C1008	1 µM		49.9
Oc1c(Br)cc(Cl)c2cccnc12	viral replication	inhibitor		Vero C1008	30 µM		~103
Cc1cccn2c(=O)c3cc(C(=O)Nc4ccc(N(C)C)cc4)n(C)c3nc12	viral replication			Vero	10 µM		94.2
O=C(CCCN1CCC(O)(c2ccc(Cl)cc2)CC1)c1ccc(F)cc1	viral replication			Vero C1008	50 µM		3
CC1(C)CCC(C)(C)c2cc(C#Cc3ccc(C(=O)O)cc3)ccc21	viral replication	inhibitor		Vero C1008	1 µM		56.1
O=C(Nc1ccccc1F)c1cc2c(=O)n3ccccc3nc2n1Cc1ccccc1	viral replication			Vero	1 nM		12.3
CCCc1c(C(C)C)cc(C(C)C)c(C(C)O)c1-c1ccc(F)cc1 (stereo not drawn)	viral replication	inhibitor		Vero C1008	1 µM		52.8
Cn1c(C(=O)Nc2ccc3c(c2)OCCO3)cc2c(=O)n3ccccc3nc21	viral replication			Vero	10 nM		8
CC(C)=CCc1c(O)ccc(C(=O)/C=C/c2ccc(O)cc2)c1O	cytopathic effect			Vero C1008	25 µM		0
CC(C)=CCC[C@](C)(O)[C@H]1CC[C@]2(C)[C@@H]1CC[C@@H]1[C@@]3(C)CCC(=O)C(C)(C)[C@@H]3CC[C@]12C	viral replication	inhibitor		Calu-3	50 µM		99.5
Cc1cc(C)c(N(C)CC(=O)Nc2nc(-c3ccccn3)c[nH]2)c(C)c1	viral replication	inhibitor		Vero C1008	1 µM		50.7
C=C[C@@](C)(/C=C/c1ccc(O)cc1)CCC=C(C)C	cytopathic effect			Vero C1008	50 µM		0
CC(C)CC(NC(=O)OCc1ccccc1)C(=O)NC(C(=O)NCC(=O)C=[N+]=[N-])C(C)C (stereo not drawn)	viral replication	inhibitor		Vero C1008	1 µM		95.8
COc1ccc(C[C@@H]2c3cc(Oc4cc(C[C@@H]5c6cc(O)c(OC)cc6CCN5C)ccc4O)c(OC)cc3CCN2C)cc1	cytopathic effect			Vero C1008	3.125 µM		0
Cc1cc2c(cc1C(=O)Oc1ccc(C(=O)O)cc1)C(C)(C)CCC2(C)C	viral replication	inhibitor		Vero C1008	1 µM		49.8
CC1=C(C/C=C(\C)CC/C=C(\C)Cc2cccc(C(C)C)c2)C(=O)c2ccccc2C1=O	viral replication	inhibitor		VeroE6/TMPRSS2	100 µM	72 h	48
Cc1cc(NC(=O)c2cc3c(=O)n4cccc(C)c4nc3n2C)ccc1Br	viral replication			Vero	10 µM		91.9
O=C(/C=C/c1ccc(O)c(O)c1/C=C/c1ccc(O)c(O)c1)O[C@H](Cc1ccc(O)c(O)c1)C(=O)O	cytopathic effect			Vero C1008	6.25 µM		0
C=C(C)[C@]12C[C@@H](C)[C@@]34O[C@](Cc5ccccc5)(O[C@@H]1[C@@H]3C=C(COC(=O)Cc1ccc(O)c(OC)c1)C[C@]1(O)C(=O)C(C)=C[C@@H]41)O2	viral replication	inhibitor		Vero C1008	1 µM		53.2
CC(=O)c1cccc(NC(=O)c2cc3c(=O)n4ccccc4nc3n2C)c1	viral replication			Vero	10 nM		43.8
O=C(O[C@@H]1Cc2c(O)cc(O)cc2O[C@@H]1c1cc(O)c(O)c(O)c1)c1cc(O)c(O)c(O)c1	cytopathic effect	inhibitor		Vero C1008	3.125 µM		0
C=C1C[C@H]2[C@@](C)(C(=O)C(O)=C3C(C)(C)C(=O)CC[C@@]32C)[C@@H]2C(=O)O[C@@](C)(C(=O)OC)C(=O)[C@@]12C	viral replication	inhibitor		Calu-3	50 µM		82.1
CN=c1nc(-c2ccc(OC)c(OC)c2)n(-c2ccc(F)cc2)s1	viral replication	inhibitor	qPCR	Vero C1008	50 µM	24 h	21.5
CCC(CC)COC(=O)[C@H](C)N[P@](=O)(OC[C@H]1O[C@@](C#N)(c2ccc3c(N)ncnn23)[C@H](O)[C@@H]1O)Oc1ccccc1	viral replication			Vero	1 nM		14.8
CC1=C(C/C=C(\C)CC/C=C(\C)Cc2cccc3ccccc23)C(=O)c2ccccc2C1=O	viral replication	inhibitor		VeroE6/TMPRSS2	100 µM	72 h	48
COc1c2ccoc2c(OCC=C(C)C)c2oc(=O)ccc12	viral replication	inhibitor		Calu-3	50 µM		96
Cc1ccc(NC(=O)c2cc3c(=O)n4cccc(C)c4nc3n2C)cc1Cl	viral replication			Vero	0.1 µM		67.4
